Assay outcomes deposited in PubChem by several laboratories.
Rows were chosen to be rich in hits. Some 12% of all compounds tested hit in one or more screens of this group.
ABCG2 inh: inhibitors of human ABCG2 transporter, ABCB1 counter-screen. Q9UNQ0. IgMXP3 cells, JC-1 efflux, flow cytometry. inhibition, % at 6.6 µM. actives 0.1% (n = 190,000). AID 1325;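 active = inhibition above 80%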;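 also: 0% = DMSO and 100% = nicardipine control wells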
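Read-out basis: Efflux inhibition in percent versus controls | Test system: ABCG2 IgMXP3 and barcoded ABCB1 CCRF-Adr cell mix | Quantity: 3 million cells/mL in well | Schedule: 10 min at 25 °C | Control set: Nicardipine as high control, DMSO as low control | Reagent: JC-1 as fluorescent efflux pump substrate | Signal: Flow cytometry of retained JC-1 fluorescence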
WT yeast gro inh: growth inhibition of WT yeast, mitochondrial fusion screen. actives 2.1% (n = 190,000). inhibition, % at 10 µM. mitochondrial fusion phenotypic screen, WT strain; in the data active = inhibition above about 58%; tested in S. cerevisiae
RAM network inh: blocks the yeast RAM network; AID 868; actives 1.8% (n = 190,000); S. cerevisiae dse1pr::URA3 reporter, 5-FOA growth OD615, 2 d; analog-sensitive cbk1-as2 kinase mutant strain; inhibition, % at 50 µM;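 active = inhibition above a set limit, 3 SD over mean compound inhibition, cut at about 8.4% in these data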;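 also: 0% = DMSO-only wells with no growth and 100% = 10 µM 1-NA-PP1 full growth; inhibition rescues growth on 5-FOA so higher OD means more RAM inhibition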
Lmaj promast: Leishmania major promastigote growth inhibition; inhibition, % at 10 µM; actives 9% (n = 200,000); Leishmania major promastigotes, resazurin fluorescence viability; in the data active = inhibition above about 50%;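 also: promastigotes grown with compound for 44 hours at 28 °C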
ABCB1 block: inhibitors of human ABCB1 transporter, ABCG2 counter-screen; P08183; CCRF-Adr cells, JC-1 efflux, flow cytometry; inhibition, % at 6.6 µM; actives 0.067% (n = 190,000); AID 1326; in the data active = inhibition above about 40%;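 also: 0% = vehicle and 100% = reference inhibitor; higher value means more JC-1 retained so stronger ABCB1 efflux block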
Target sequence (P08183 whole entry, looked up): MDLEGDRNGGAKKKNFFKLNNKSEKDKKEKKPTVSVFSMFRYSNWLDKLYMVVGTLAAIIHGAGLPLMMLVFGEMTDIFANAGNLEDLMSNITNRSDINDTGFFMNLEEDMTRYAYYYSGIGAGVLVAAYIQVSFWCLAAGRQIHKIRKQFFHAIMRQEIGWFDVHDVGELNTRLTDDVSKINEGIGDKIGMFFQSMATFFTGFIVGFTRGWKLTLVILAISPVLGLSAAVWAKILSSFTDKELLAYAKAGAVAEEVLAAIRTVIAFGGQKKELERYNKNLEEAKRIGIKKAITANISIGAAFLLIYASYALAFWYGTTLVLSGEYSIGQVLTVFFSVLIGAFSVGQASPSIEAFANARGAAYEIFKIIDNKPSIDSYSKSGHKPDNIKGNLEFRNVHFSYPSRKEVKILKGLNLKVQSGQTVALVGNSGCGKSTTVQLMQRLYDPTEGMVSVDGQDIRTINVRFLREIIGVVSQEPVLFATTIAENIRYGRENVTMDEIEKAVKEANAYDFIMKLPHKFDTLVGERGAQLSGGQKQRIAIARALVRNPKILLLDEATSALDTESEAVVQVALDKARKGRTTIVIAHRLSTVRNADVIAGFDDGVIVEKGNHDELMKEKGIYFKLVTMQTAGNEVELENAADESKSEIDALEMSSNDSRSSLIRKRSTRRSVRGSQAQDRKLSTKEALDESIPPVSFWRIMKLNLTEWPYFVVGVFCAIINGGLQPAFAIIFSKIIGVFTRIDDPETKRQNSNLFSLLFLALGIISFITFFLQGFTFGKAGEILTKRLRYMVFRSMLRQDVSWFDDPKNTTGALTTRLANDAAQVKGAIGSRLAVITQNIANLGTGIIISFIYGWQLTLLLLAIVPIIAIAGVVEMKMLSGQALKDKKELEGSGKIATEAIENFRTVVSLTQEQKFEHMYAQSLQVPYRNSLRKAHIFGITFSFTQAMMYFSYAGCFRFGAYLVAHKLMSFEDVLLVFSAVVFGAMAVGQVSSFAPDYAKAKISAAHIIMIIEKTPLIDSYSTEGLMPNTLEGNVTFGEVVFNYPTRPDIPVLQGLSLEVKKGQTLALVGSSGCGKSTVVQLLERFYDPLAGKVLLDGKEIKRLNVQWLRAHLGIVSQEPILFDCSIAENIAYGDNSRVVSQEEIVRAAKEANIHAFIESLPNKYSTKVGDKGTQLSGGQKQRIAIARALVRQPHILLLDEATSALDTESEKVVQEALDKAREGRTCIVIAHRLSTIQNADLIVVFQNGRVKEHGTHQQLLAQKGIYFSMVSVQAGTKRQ
* hit, by the source's call; x = no result shown.

SMILES | ABCG2 inh | WT yeast gro inh | RAM network inh | Lmaj promast | ABCB1 block
O=C(NCc1ccco1)c1cc(-c2ccccn2)nc2ccccc12 | 1.8 | 10.8 | 3.1 | 6.1 | -0.2
CCc1ccc(OCc2n[nH]c(=S)n2Cc2ccccc2)cc1 | -2.0 | 65.0* | 1.2 | 8.8 | -1.4
CN(C)CCCNC(=O)/C(=C\c1ccc(-c2ccc(Br)cc2)o1)NC(=O)c1ccccc1 | -0.1 | -11.2 | 2.4 | 100.5* | -0.1
CCOC(=O)c1cnc2c(OC)cccc2c1N1CCN(c2ccccc2OC)CC1 | 60.6 | 54.7 | 1.8 | 62.8* | 25.2
Cc1cc(C)nc(-n2nc(C)cc2NC(=O)CNCc2ccccc2)n1 | 46.5 | -5.5 | -0.5 | 6.4 | 21.4
COc1cc(S(=O)(=O)NCCCN2CCOCC2)ccc1Cl | 0.4 | 5.2 | 1.4 | 92.9* | 0.1
COc1cccc(-c2csc(N3CCN(S(=O)(=O)c4ccc(F)cc4)CC3)n2)c1 | -0.3 | 6.7 | 4.2 | 3.7 | -0.1
Cc1cccc(C(=O)NC(NCc2ccco2)C(Cl)(Cl)Cl)c1 (configuration not stated) | 1.1 | 7.8 | 0.3 | 11.9 | 0.2
CCc1ccc(C(=O)CSc2nc3cc(S(=O)(=O)N4CCOCC4)ccc3n2CC)cc1 | -2.4 | -1.7 | 3.7 | 6.2 | -0.6
Cc1cccc(C)c1N1CCN(c2ccc3nnc(C(F)(F)F)n3n2)CC1 | 2.2 | 77.6* | 3.5 | 59.8* | 0.3
CC(C)N(CCc1ccncc1)C(=O)Nc1ccc(Cl)c(Cl)c1 | 2.1 | 16.6 | -0.3 | 92.2* | 0.7
Cc1nc2cc(NC(=O)Nc3cccc4ccccc34)ccc2n1C | -1.8 | -7.7 | 1.1 | -5.7 | -0.7
CCN(CCO)C(=O)CC1C(=O)NCCN1Cc1c(F)cccc1Cl (configuration not stated) | 18.8 | 9.1 | 1.1 | 5.2 | 2.7
CC(C)(C)n1nnnc1C(c1cccnc1)N(Cc1ccccc1)Cc1cccs1 (configuration not stated) | 5.5 | 81.4* | 1.0 | 95.7* | 1.8
O=C(C1=C[C@H](C2CCCCC2)C[C@H](OCc2ccc(CO)cc2)O1)N1CCN(Cc2ccc3c(c2)OCO3)CC1 | 5.8 | 69.5* | 0.0 | 67.9* | 2.8
Cc1cc(C(=O)N/N=C/c2cccn2C)n[nH]1 | 3.6 | 1.0 | 1.0 | -2.5 | 0.0
COc1ccc(COC(=O)NNC(=O)c2ccccc2Cl)cc1 | 0.9 | -5.7 | 0.5 | 2.7 | 0.3
CC(NC(=O)CSc1nnc(-c2cccnc2)n1N)c1ccccc1 (configuration not stated) | 14.5 | -4.8 | 2.4 | -6.8 | 0.4
O=C(Nc1nc(-c2ccccc2)cs1)c1ccc(Br)o1 | 0.7 | 63.2* | 3.8 | -7.1 | -0.1
COc1ccc(S(=O)(=O)NCCCN2CCOCC2)c2ccccc12 | 2.2 | 3.6 | 2.1 | 91.8* | 1.8
O=C(COC(=O)CNS(=O)(=O)c1c(Cl)cccc1Cl)Nc1ccccc1Sc1ccccc1 | 7.9 | 9.2 | 7.9 | 37.9 | 1.1
c1ccc2c(c1)C(=Nn1cnnc1)c1ccccc1-2 | 4.6 | 14.0 | 1.4 | 14.1 | 1.4
Cc1ccnc(NS(=O)(=O)c2ccc(NC(=O)c3ccc(S(=O)(=O)N4CC(C)OC(C)C4)cc3)cc2)n1 (configuration not stated) | 6.0 | -12.3 | 4.5 | -6.0 | 0.0
Cc1ccn2c(Nc3ccc4c(c3)OCO4)c(-c3ccccn3)nc2c1 | 6.4 | 14.3 | 2.1 | 100.5* | 1.3
COc1ccc(OCC(O)CN2CCN(c3ncccn3)CC2)cc1 (configuration not stated) | -1.6 | -7.8 | 0.1 | -7.8 | -0.3
SMILES | ABCG2 inh | WT yeast gro inh | RAM network inh | Lmaj promast | ABCB1 block
Cc1cccc(C(=O)NC(NC(=S)Nc2ccc(S(N)(=O)=O)cc2)C(Cl)(Cl)Cl)c1 (configuration not stated) | -3.2 | -17.8 | 0.0 | 54.4* | x
COc1ccc(CCN2C(=O)CC(NNC(=O)c3ccccc3Br)C2=O)cc1OC (configuration not stated) | 24.3 | 14.4 | 3.9 | 56.2* | 1.4
O=C(CSc1nc(-c2ccccc2Cl)ns1)c1ccc(Cl)cc1 | -4.5 | 34.0 | 10.5* | 3.1 | -0.8
COc1cc(C(=O)NCC(c2ccccc2)N(C)C)ccc1OCC(=O)N1CCOCC1 (configuration not stated) | 3.0 | -19.9 | -1.1 | 14.7 | 1.3
C/C(CCc1ccc2c(c1)OCO2)=N\N=C1\NC(=O)CC(C(=O)Nc2ccc(Cl)cc2)S1 (configuration not stated) | 1.5 | 72.7* | 2.7 | -6.8 | 0.4
Cn1c(C(=O)NCCN2CCN(Cc3ccccc3)CC2)cc2c(=O)n(C)c3ccccc3c21 | x | -0.6 | x | x | x
Fc1ccc(-c2cc3nc(-c4ccccc4)cc(N4CCN(CCN5CCOCC5)CC4)n3n2)cc1 | 6.9 | -9.3 | 3.3 | 77.3* | 4.1
COc1ccc(-n2nc([N+](=O)[O-])c(=NCCc3ccc(OC)c(OC)c3)n2O)cc1 | 12.3 | 5.1 | -0.7 | 93.8* | 2.0
CCOC(=O)C(=NCCCN1CCOCC1)NNc1cccc(C(F)(F)F)c1 | 1.8 | 46.9 | 0.3 | 10.8 | -0.1
O=C(Nc1ccc(-c2nc3ccccc3[nH]2)cc1)c1ccccc1NS(=O)(=O)c1ccc(F)cc1 | -6.3 | -9.4 | 6.3 | -9.4 | -1.0
CC(C)CN(CCOc1cccc(N2C(=O)C3=C(CCCC3)C2=O)c1)CC(C)C | 22.8 | 13.1 | 0.3 | 62.5* | 3.0
CCN(CC(=O)NC1CCS(=O)(=O)C1)S(=O)(=O)c1ccc(C)c(C)c1 (configuration not stated) | -0.8 | -0.2 | 1.4 | 54.9* | 0.4
Cc1ccc(-c2cc3ncc(C#N)c(N)n3n2)cc1 | 24.3 | -7.4 | 3.5 | 9.9 | 1.9
O=C(c1ccccc1F)N1CCN(Cc2cccc(Cl)c2)CC1 | 32.4 | 1.7 | 1.8 | -0.1 | 0.8
CCOC(=O)c1c(C)n(-c2ccccc2)c2ccc(O)c(CN(C)C)c12 | 0.5 | 21.2 | 0.0 | 94.3* | 0.3
O=C(COC(=O)CC(c1ccccc1)c1ccccc1)Nc1c(F)cccc1F | 11.6 | 17.5 | 8.1 | 50.1* | 1.2
O=C(CCC1CCCCC1)Nc1ccccc1C(=O)N1CCOCC1 | 1.9 | 7.0 | 0.5 | 6.4 | 1.1
O=C(Nc1nc(-c2cc(Cl)sc2Cl)cs1)c1cccs1 | 5.4 | 73.9* | 5.4 | 23.0 | 0.4
CCOC(=O)c1sc(N)c(C#N)c1CSc1nnc(C2CCCCC2)n1N | 11.9 | -1.2 | -0.2 | 1.6 | -0.7
CCOc1cccc(Oc2ncccc2C(=O)/C(C#N)=C/N(C)C)c1 | 0.9 | 95.1* | 0.1 | -2.2 | 0.7
CCOC(=O)C(C(=O)OCC)N(C#N)c1nc(N(C)C)nc(N(C)C)n1 | 0.0 | -8.2 | -0.4 | 3.0 | 7.7
CN(Cc1ccccc1)c1nc2c(c(=O)[nH]c(=O)n2C)n1Cc1ccccc1Cl | 1.2 | 10.3 | 3.2 | 70.4* | 0.7
CCCCSc1nc(O)cc(=O)n1CC | 0.9 | -3.3 | 0.2 | -4.8 | -0.7
CCCOc1nc2c(c(=O)n(C)c(=O)n2C)n1Cc1cccc2ccccc12 | 6.5 | 42.6 | 5.9 | 65.0* | 0.9
COc1ccccc1CNC(=O)COC(=O)CCC(=O)c1cccs1 | 1.2 | -13.9 | -0.3 | -5.6 | 0.3
CCN(CC)S(=O)(=O)c1ccc(NS(=O)(=O)CC23CCC(CC2=O)C3(C)C)cc1 (configuration not stated) | -2.8 | -7.8 | 3.3 | 43.8 | 0.7
COc1ccc(-c2nc(N)n(C(=O)c3ccccc3Cl)n2)cc1 | 14.8 | 13.3 | 2.9 | 16.3 | 2.1
